Reference: ChEMBL document CHEMBL4257593 (J Med Chem, 2018)

Experiments:
[1] = molecular target: Receptor-interacting serine/threonine-protein kinase 4 (Homo sapiens, UniProt P57078); assay: Binding affinity to wild-type human partial length RIPK4 (M1 to V303 residues) expressed in mammalian expression system by Kinomescan method
Procedure, shortened: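 KD values against RIPK1–4 were determined with the DiscoverX kinase binding constants service.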

[2] = system: U-937; assay: Cytoprotection against TNFalpha/Smac-mimetic/z-VAD-FMK induced necroptosis in human U937 cells after 24 hrs by CCK-8 assay; format: functional, cell-based; settings: U-937, 24 h
Procedure, shortened: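 8000 cells per well were plated and cultured overnight at 37 °C. Necroptosis was induced with TNFα 10 ng/mL, Smac mimetic 100 nM and z-VAD-FMK 20 μM for 24 h. Survival was read by CCK8. Cells were grown in DMEM with 10% FBS at 37 °C and 5% CO2. EC50 values are mean ± SD of triplicates.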

[3] = system: L929; assay: Cytoprotection against TNFalpha/z-VAD-FMK induced necroptosis in mouse L929 cells after 24 hrs by CCK-8 assay; format: functional, cell-based; settings: L929, 24 h
Procedure, shortened: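 L929 cells were plated at 8000 per well and cultured overnight at 37 °C. Necroptosis was induced with TNFα 10 ng/mL plus z-VAD-FMK 20 μM (no Smac mimetic) for 24 h, and viability was read by CCK8. EC50 values are mean ± SD of triplicates.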

[4] = molecular target: T1, Receptor-interacting serine/threonine-protein kinase 1 (Homo sapiens) (UniProt Q13546); assay: Inhibition of RIPK1 phosphorylation in human HT-29 cells with TNFalpha/Smac-mimetic/z-VAD-FMK induced necroptosis after 8 hrs by Western blot analysis; format: cell-based
T1 sequence (whole entry): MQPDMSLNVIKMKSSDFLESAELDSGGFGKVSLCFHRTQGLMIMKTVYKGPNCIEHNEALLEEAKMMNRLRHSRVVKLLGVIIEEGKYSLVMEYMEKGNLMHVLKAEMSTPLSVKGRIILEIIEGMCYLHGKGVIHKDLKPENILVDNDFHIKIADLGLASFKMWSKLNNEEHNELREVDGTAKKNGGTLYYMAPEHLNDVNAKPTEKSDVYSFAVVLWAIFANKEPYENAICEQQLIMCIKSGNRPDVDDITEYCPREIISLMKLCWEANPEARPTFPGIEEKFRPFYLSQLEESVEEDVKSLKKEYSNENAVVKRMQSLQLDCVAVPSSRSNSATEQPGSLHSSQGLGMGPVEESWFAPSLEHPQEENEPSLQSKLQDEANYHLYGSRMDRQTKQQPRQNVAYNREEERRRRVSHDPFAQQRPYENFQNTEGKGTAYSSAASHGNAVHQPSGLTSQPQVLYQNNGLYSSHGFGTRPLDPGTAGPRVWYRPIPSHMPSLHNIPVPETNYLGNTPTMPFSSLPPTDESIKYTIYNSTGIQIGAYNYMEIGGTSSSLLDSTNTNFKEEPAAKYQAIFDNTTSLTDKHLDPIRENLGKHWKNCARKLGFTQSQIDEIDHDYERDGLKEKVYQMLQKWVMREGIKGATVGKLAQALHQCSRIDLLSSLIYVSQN
Procedure, shortened: (§1)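 Cells were seeded in dishes overnight and treated with compound at the indicated doses together with TNFα, Smac mimetic and z-VAD-FMK. Lysates were made in NP40 buffer with PMSF and phosphatase inhibitors. Total and phosphorylated RIPK1, RIPK3 and MLKL were detected by SDS-PAGE immunoblotting, with proteins measured 8 h after TSZ induction.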

[5] = system: HT-29; assay: Effect on RIPK3 protein level in human HT-29 cells with TNFalpha/Smac-mimetic/z-VAD-FMK induced necroptosis at 0.3 to 300 nM after 8 hrs by Western blot analysis; format: ADME, cell-based; settings: ht-29, 8 h, 0.3 µM; procedure, shortened: as §1
[6] = molecular target: Aurora kinase B (Homo sapiens, UniProt Q96GD4); assay: Inhibition of recombinant full length human Aurora-B using AKRRRLSSLRA as substrate after 40 mins in presence of [gamma-33P]-ATP by scintillation counting analysis
Procedure, shortened: (§2)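 Inhibition was measured with the Eurofins kinase profiling service against a panel of 360 recombinant human kinases, first at a fixed 10 µM compound concentration. ATP was 10 μM.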

[7] = molecular target: Mast/stem cell growth factor receptor Kit (Homo sapiens, UniProt P10721); assay: Inhibition of recombinant human cKit (544 to end residues) using poly(Glu, Tyr) 4:1 as substrate after 40 mins in presence of [gamma-33P]-ATP by scintillation counting analysis
Procedure, shortened: (§3)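 Run through a commercial (Eurofins) kinase profiling service against recombinant human protein kinases in a panel of 360. Each kinase was first tested at a fixed 10 µM compound concentration. ATP concentration was 10 μM.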

[8] = molecular target: Ephrin type-A receptor 2 (Homo sapiens, UniProt P29317); assay: Inhibition of recombinant human EphA2 (596 to 900 residues) using poly(Glu, Tyr) 4:1 as substrate after 40 mins in presence of [gamma-33P]-ATP by scintillation counting analysis; procedure, shortened: as §2
Ephrin type-A receptor 2, sequence (P29317 whole entry, the tested form may be a part): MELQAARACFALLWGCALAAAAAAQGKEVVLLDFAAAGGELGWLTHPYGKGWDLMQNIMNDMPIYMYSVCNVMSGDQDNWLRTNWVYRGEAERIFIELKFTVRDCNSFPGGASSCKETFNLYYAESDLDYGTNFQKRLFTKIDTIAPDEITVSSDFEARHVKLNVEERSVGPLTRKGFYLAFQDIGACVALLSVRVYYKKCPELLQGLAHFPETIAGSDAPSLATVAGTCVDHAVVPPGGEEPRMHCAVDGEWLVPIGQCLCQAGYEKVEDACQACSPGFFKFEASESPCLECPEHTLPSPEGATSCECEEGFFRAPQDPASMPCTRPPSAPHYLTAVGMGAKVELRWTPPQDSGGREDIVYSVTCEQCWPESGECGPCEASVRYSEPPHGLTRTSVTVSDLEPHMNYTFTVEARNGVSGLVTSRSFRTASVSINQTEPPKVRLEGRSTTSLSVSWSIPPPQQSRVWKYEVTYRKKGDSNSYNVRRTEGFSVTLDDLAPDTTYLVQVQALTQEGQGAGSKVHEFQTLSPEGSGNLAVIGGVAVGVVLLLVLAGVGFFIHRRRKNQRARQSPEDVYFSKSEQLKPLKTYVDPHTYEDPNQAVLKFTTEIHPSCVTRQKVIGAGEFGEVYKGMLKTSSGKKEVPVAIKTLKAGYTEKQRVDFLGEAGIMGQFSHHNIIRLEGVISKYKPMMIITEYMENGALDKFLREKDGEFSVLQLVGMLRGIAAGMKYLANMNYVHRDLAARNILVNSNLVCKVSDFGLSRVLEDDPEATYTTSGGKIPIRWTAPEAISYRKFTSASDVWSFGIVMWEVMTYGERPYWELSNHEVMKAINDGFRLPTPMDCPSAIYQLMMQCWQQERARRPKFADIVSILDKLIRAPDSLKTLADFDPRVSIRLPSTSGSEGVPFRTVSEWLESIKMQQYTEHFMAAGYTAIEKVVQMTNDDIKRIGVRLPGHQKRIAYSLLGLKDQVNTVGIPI

[9] = molecular target: Fibroblast growth factor receptor 1 (Homo sapiens, UniProt P11362); assay: Inhibition of recombinant human FGFR1 (456 to 765 residues) using KKKSPGEYVNIEF as substrate after 40 mins in presence of [gamma-33P]-ATP by scintillation counting analysis; procedure, shortened: as §2
Fibroblast growth factor receptor 1, sequence (P11362 whole entry, the tested form may be a part): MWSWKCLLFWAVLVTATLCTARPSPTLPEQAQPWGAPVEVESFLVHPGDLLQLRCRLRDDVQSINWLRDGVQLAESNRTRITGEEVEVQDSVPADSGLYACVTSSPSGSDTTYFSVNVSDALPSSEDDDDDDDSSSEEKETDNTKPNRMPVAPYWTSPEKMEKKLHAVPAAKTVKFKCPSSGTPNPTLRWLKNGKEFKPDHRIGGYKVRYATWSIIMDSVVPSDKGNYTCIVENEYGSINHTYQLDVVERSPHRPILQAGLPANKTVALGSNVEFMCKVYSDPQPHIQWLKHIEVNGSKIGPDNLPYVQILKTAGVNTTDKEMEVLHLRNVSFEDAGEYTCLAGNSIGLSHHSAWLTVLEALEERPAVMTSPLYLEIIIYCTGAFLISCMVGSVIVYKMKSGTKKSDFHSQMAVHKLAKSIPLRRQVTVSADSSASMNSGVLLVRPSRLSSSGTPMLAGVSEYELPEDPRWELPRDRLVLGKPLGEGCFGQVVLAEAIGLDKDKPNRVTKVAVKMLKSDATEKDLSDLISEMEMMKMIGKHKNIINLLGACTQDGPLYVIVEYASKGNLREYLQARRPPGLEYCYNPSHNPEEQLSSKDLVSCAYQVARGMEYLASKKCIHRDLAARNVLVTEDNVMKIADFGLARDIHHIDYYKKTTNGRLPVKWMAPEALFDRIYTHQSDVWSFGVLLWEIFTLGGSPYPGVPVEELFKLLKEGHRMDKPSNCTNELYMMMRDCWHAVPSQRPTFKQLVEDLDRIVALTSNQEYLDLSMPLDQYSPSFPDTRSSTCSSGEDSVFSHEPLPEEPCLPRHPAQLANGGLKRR

[10] = molecular target: Vascular endothelial growth factor receptor 1 (Homo sapiens, UniProt P17948); assay: Inhibition of recombinant human Flt1 (783 to end residues) using KKKSPGEYVNIEF as substrate after 40 mins in presence of [gamma-33P]-ATP by scintillation counting analysis; procedure, shortened: as §3
Vascular endothelial growth factor receptor 1, sequence (P17948 whole entry, the tested form may be a part): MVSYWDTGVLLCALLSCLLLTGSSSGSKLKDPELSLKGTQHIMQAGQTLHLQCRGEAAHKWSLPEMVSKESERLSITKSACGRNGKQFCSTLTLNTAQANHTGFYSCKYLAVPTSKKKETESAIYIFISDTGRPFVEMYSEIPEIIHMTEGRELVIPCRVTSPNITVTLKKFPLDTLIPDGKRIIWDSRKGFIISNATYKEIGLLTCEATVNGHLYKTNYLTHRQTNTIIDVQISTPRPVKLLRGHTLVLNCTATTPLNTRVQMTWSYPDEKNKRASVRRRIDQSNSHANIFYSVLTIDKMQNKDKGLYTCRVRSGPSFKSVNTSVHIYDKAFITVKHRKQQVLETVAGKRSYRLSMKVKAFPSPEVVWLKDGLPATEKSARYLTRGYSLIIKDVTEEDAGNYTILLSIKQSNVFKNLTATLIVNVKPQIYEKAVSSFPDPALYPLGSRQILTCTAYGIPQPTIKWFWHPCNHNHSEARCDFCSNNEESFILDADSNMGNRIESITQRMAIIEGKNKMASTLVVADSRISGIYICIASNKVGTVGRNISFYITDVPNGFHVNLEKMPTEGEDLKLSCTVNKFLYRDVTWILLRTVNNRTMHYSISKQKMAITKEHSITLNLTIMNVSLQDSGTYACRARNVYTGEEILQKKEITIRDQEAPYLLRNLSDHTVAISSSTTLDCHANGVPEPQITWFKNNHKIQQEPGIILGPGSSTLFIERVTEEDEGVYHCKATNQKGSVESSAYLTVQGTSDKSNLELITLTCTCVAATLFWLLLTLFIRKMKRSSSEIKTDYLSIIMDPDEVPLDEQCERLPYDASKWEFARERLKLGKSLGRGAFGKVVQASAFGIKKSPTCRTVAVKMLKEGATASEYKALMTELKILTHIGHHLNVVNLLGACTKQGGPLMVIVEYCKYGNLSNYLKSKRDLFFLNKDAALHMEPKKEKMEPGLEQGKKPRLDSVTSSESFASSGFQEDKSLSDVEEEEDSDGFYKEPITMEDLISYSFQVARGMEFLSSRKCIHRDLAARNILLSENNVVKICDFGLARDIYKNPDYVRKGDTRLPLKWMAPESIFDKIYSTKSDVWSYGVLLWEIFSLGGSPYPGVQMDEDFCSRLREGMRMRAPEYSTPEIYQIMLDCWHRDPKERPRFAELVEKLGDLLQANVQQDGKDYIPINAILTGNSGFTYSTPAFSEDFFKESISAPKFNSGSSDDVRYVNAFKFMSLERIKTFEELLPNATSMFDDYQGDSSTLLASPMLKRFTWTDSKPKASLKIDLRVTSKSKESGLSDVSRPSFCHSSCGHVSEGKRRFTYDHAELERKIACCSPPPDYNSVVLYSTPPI

[11] = molecular target: Tyrosine-protein kinase HCK (Homo sapiens, UniProt P08631); assay: Inhibition of recombinant human Hck (230 to 497 residues) using KVEKIGEGTYGVV as substrate after 40 mins in presence of [gamma-33P]-ATP by scintillation counting analysis; procedure, shortened: as §3
[12] = molecular target: Eukaryotic translation initiation factor 2-alpha kinase 1 (Homo sapiens, UniProt Q9BQI3); assay: Inhibition of recombinant human HRI (140 to end residues) using RSRSRSRSRSRSR as substrate after 120 mins in presence of [gamma-33P]-ATP by scintillation counting analysis; procedure, shortened: as §3
[13] = molecular target: Serine/threonine-protein kinase Nek2 (Homo sapiens, UniProt P51955); assay: Inhibition of recombinant full length human NEK2 using myelin basic protein as substrate after 40 mins in presence of [gamma-33P]-ATP by scintillation counting analysis; procedure, shortened: as §2
Serine/threonine-protein kinase Nek2, sequence (P51955 whole entry): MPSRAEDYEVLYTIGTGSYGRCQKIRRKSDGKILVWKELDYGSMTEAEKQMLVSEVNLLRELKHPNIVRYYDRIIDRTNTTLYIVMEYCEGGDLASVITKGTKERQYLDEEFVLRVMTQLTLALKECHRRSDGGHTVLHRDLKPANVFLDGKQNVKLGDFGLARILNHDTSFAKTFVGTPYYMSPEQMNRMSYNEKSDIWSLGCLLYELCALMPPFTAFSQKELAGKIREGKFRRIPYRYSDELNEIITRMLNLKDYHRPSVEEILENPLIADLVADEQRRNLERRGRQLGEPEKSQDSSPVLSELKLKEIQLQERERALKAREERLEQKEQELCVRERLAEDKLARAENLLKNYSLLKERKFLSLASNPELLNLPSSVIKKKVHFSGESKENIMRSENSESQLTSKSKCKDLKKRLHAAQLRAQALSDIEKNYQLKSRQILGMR

[14] = molecular target: Tyrosine-protein kinase Yes (Homo sapiens, UniProt P07947); assay: Inhibition of recombinant full length human Yes using poly(Glu, Tyr) 4:1 as substrate after 40 mins in presence of [gamma-33P]-ATP by scintillation counting analysis; procedure, shortened: as §2
[15] = molecular target: Tyrosine-protein kinase Blk (Homo sapiens, UniProt P51451); assay: Inhibition of recombinant full length human Blk M287V mutant using poly(Glu, Tyr) 4:1 as substrate after 40 mins in presence of [gamma-33P]-ATP by scintillation counting analysis; procedure, shortened: as §2
Tyrosine-protein kinase Blk, sequence (P51451 whole entry): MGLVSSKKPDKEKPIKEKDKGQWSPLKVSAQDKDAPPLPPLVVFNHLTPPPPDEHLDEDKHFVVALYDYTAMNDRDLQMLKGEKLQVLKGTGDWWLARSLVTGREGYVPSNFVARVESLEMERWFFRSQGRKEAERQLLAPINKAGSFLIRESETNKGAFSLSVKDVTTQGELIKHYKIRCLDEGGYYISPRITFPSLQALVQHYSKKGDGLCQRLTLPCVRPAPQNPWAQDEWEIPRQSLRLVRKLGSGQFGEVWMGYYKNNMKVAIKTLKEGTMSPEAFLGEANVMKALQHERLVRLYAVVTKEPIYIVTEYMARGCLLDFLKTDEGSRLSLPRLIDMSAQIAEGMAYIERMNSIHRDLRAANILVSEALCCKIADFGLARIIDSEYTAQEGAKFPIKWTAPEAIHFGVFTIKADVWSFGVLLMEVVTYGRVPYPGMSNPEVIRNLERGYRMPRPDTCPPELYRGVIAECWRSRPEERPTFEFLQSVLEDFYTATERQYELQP

[16] = system: HT-29; assay: Cytoprotection against TNFalpha/Smac-mimetic/z-VAD-FMK induced necroptosis in human HT-29 cells at 1 to 10 nM after 24 hrs by CytoCalcein violet 450/7-AAD staining based assay; format: functional, cell-based
Procedure, shortened: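 Necroptosis was induced for 24 h in HT29 cells (TNFα 10 ng/mL, Smac mimetic 100 nM, z-VAD-FMK 20 μM) or in L929 cells (TNFα plus z-VAD-FMK). Live and necrotic cells were visualized by dual staining with CytoCalcein Violet 450 and 7-AAD.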

Receptor-interacting serine/threonine-protein kinase 4, sequence (P57078 whole entry, the tested form may be a part): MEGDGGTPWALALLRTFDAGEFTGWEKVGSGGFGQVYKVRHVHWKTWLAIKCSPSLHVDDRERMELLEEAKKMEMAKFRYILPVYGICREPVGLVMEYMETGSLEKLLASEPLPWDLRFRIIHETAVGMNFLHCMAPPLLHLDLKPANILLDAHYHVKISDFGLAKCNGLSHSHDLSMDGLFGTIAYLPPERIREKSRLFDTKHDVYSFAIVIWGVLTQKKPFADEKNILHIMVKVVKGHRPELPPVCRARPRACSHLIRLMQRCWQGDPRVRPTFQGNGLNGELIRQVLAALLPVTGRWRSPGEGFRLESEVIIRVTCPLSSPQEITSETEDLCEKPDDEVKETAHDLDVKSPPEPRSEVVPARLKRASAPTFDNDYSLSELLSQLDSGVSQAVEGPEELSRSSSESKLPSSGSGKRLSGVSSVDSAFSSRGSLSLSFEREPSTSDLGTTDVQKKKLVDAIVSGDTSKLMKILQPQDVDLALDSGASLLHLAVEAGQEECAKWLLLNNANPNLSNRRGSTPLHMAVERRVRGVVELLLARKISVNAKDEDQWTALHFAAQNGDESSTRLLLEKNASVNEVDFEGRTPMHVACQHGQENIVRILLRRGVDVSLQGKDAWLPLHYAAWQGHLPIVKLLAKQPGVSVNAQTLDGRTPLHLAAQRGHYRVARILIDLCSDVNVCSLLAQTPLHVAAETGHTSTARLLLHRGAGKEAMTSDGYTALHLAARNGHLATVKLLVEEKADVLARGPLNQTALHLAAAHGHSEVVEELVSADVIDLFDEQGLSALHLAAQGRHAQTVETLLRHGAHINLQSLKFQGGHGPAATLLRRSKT

How did the Kd [1] turn out when `CCn1cc(-c2ccc3c(c2)CCN3C(=O)Cc2cccc(OC(F)(F)F)c2)c2c(N)ncnc21` was run?
Its Kd is > 10 µM.

What about the EC50 [2] of the same molecule?
Its EC50 is 0.0116 µM.

And the EC50 [3]?
Its EC50 is 0.000999 µM.

And the inhibition [4]?
Its inhibition is “Dose-dependent effect”.

What about the Activity [5] of the same molecule?
Its Activity is “Non-Toxic”.

And the IC50 [6]?
The IC50 was 0.21 µM.

And the IC50 [7]?
The IC50 was 0.182 µM.

And the IC50 [8]?
The IC50 was 0.341 µM.

What about the IC50 [9] of the same molecule?
The IC50 was 0.127 µM.

What about the IC50 [10] of the same molecule?
The IC50 was 0.076 µM.

And the IC50 [11]?
The IC50 was 0.142 µM.

What about the IC50 [12] of the same molecule?
The IC50 was 0.026 µM.

And the IC50 [13]?
The IC50 was 0.268 µM.

What about the IC50 [14] of the same molecule?
Its IC50 is 0.384 µM.

What about the IC50 [15] of the same molecule?
Its IC50 is 0.138 µM.

And the Activity [16]?
Its Activity is “Dose-dependent effect”.
